Tests used:
[1] = Plasma clearance in C57BL/6 mouse at 2 mg/kg, po and 1 mg/kg, iv; assay type: ADME, organism-based
Procedure, shortened: (§1)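 Pharmacokinetics in C57BL/6 mice: single dose 1 mg/kg iv or 2 mg/kg po.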

[2] = Oral bioavailability in C57BL/6 mouse at 2 mg/kg; assay type: ADME, organism-based; settings: in vivo; procedure, shortened: as §1
[3] = Volume of distribution at steady state in C57BL/6 mouse at 2 mg/kg, po and 1 mg/kg, iv; assay type: ADME, organism-based; settings: in vivo, read-out: Vdss; procedure, shortened: as §1
[4] = Half life in C57BL/6 mouse at 2 mg/kg, po and 1 mg/kg, iv; assay type: ADME, organism-based; settings: in vivo; procedure, shortened: as §1
Mus musculus = experiment: Reduction in plasma free fatty acid level in C57BL/6 mouse at 10 mg/kg, ip after 15 mins; assay type: functional; set-up: scale not given: the % may be the effect or the level left; settings: route intraperitoneal
Procedure, shortened: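 Male C57BL/6 mice, six per group, single 10 mpk ip dose; plasma free fatty acids measured 15 min after dosing and reported as percent reduction. Niacin given at 100 mpk ip as comparator.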

clearance [1] [mL/min/kg] | bioavailability [2] [%] | Vd [3] [L/kg] | half-life [4] [h] | SMILES | Activity (Mus musculus) [%]
24 | 53 | 9.3 |  | O=C(O)c1n[nH]c2c1CC(c1cc(F)cc(F)c1F)C2 (centres undefined) | 
86 | 27 | 4.2 | 2.3 | Cn1nccc1C1Cc2[nH]nc(C(=O)O)c2C1 (centres undefined) | 41
 |  |  |  | Fc1cc(F)c(F)c(C2Cc3[nH]nc(-c4nnn[nH]4)c3C2)c1 (centres undefined) | 21
